Data from ChEMBL document CHEMBL1151428, “Capability of 11 antipneumococcal antibiotics to select for resistance by multistep and single-step methodologies” (2007).
≈ marks a conversion by molar mass, not a printed value.

Legend:
Type in all cases: functional
Streptococcus pneumoniae [1] = experiment: Antimicrobial activity against drug-resistant Streptococcus pneumoniae isolate 24 after 50 passages with moxifloxacin measured after 10 antibiotic-free subculture by multi-step resistance selection technique
Outline: (§1)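 Mutants selected by daily broth passage in subinhibitory drug in cation-adjusted Mueller-Hinton broth with 5% lysed horse blood. Stability was tested by 10 daily passages on blood agar without antibiotic, then macrodilution MIC.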

Streptococcus pneumoniae [2] = experiment: Antimicrobial activity against drug-resistant Streptococcus pneumoniae isolate 1635 after 50 passages by multi-step resistance selection technique
Outline: (§2)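 Daily serial passage in subinhibitory drug levels in 1 ml cation-adjusted Mueller-Hinton broth with 5% lysed horse blood; fresh broth for tigecycline. Each day, 10 μl were taken from the tube one to two dilutions below the MIC whose turbidity matched the growth control, and used to set the next MIC. MIC by macrodilution.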

Streptococcus pneumoniae [3] = experiment: Antimicrobial activity against drug-resistant Streptococcus pneumoniae isolate 3243 after 41 passages with clarithromycin measured after 10 antibiotic-free subculture by multi-step resistance selection technique
Streptococcus pneumoniae [4] = experiment: Antimicrobial activity against drug-resistant Streptococcus pneumoniae isolate 2527 after 14 passages with gemifloxacin measured after 10 antibiotic-free subculture by multi-step resistance selection technique; outline: as §1
Streptococcus pneumoniae [5] = experiment: Antimicrobial activity against drug-resistant Streptococcus pneumoniae isolate 2527 after 20 passages with azithromycin measured after 10 antibiotic-free subculture by multi-step resistance selection technique; outline: as §1
Streptococcus pneumoniae [6] = experiment: Antimicrobial activity against drug-resistant Streptococcus pneumoniae isolate 37 after 50 passages by multi-step resistance selection technique
Outline: (§3)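 Daily serial passage in broth at subinhibitory drug levels: 1 ml cation-adjusted Mueller-Hinton broth with 5% lysed horse blood; fresh broth for tigecycline. Each day 10 μl inoculum taken from the tube one to two dilutions below MIC matching growth-control turbidity, used to set next MIC.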

Streptococcus pneumoniae [7] = experiment: Antimicrobial activity against drug-resistant Streptococcus pneumoniae isolate 1076 after 50 passages by multi-step resistance selection technique
Outline: as §2, with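 “MIC. […]” for “MIC.”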

Streptococcus pneumoniae [8] = experiment: Antimicrobial activity against drug-resistant Streptococcus pneumoniae isolate 3676 by NCCLS M7-A7 method
Streptococcus pneumoniae [9] = experiment: Antimicrobial activity against drug-resistant Streptococcus pneumoniae isolate 3009 after 18 passages with levofloxacin measured after 10 antibiotic-free subculture by multi-step resistance selection technique; outline: as §1
Streptococcus pneumoniae [10] = experiment: Antimicrobial activity against drug-resistant Streptococcus pneumoniae isolate 3665 after 38 passages with moxifloxacin measured after 10 antibiotic-free subculture by multi-step resistance selection technique
Streptococcus pneumoniae [11] = experiment: Antimicrobial activity against drug-resistant Streptococcus pneumoniae isolate 3665 after 26 passages with clarithromycin measured after 10 antibiotic-free subculture by multi-step resistance selection technique
Streptococcus pneumoniae [12] = experiment: Antimicrobial activity against drug-resistant Streptococcus pneumoniae isolate 1077 by NCCLS M7-A7 method
Streptococcus pneumoniae [13] = experiment: Antimicrobial activity against drug-resistant Streptococcus pneumoniae isolate 3243 after 29 passages with Telithromycin measured after 10 antibiotic-free subculture by multi-step resistance selection technique; outline: as §1
Streptococcus pneumoniae [14] = experiment: Antimicrobial activity against drug-resistant Streptococcus pneumoniae isolate 2527 after 14 passages by multi-step resistance selection technique
Outline: as §2, with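 “MIC. […]” for “MIC.”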

Streptococcus pneumoniae [15] = experiment: Antimicrobial activity against drug-resistant Streptococcus pneumoniae isolate 3009 after 21 passages by multi-step resistance selection technique
Outline: as §2, with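 “MIC. […]” for “MIC.”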

Streptococcus pneumoniae [16] = experiment: Antimicrobial activity against drug-resistant Streptococcus pneumoniae isolate 1076 after 14 passages by multi-step resistance selection technique
Outline: as §2, with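 “MIC. […]” for “MIC.”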

Streptococcus pneumoniae [17] = experiment: Antimicrobial activity against drug-resistant Streptococcus pneumoniae isolate 3676 after 14 passages by multi-step resistance selection technique
Outline: as §3, with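 “MIC. Continued until ≥8-fold MIC rise, minimum 14, maximum 50 passages; MIC read by macrodilution.” for “MIC.”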

Streptococcus pneumoniae [18] = experiment: Antimicrobial activity against drug-resistant Streptococcus pneumoniae isolate 24 after 14 passages by multi-step resistance selection technique
Outline: as §2, with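 “MIC. […]” for “MIC.”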

Streptococcus pneumoniae [19] = experiment: Antimicrobial activity against drug-resistant Streptococcus pneumoniae isolate 3243 after 29 passages by multi-step resistance selection technique
Outline: (§4)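 Daily serial passage in subinhibitory drug in cation-adjusted Mueller-Hinton broth with 5% lysed horse blood, 1 ml per tube, fresh broth for tigecycline. Each day, 10 μl was taken from the tube one to two dilutions below the MIC whose turbidity matched the growth control and used for the next MIC. Passaging ran until MIC rose ≥8 times, minimum 14 and maximum 50 passages. Clone MICs were read by macrodilution.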

Streptococcus pneumoniae [20] = experiment: Antimicrobial activity against drug-resistant Streptococcus pneumoniae isolate 3665 after 14 passages by multi-step resistance selection technique
Outline: as §2, with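 “MIC. […]” for “MIC.”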

Streptococcus pneumoniae [21] = experiment: Antimicrobial activity against drug-resistant Streptococcus pneumoniae isolate 1077 after 15 passages by multi-step resistance selection technique; outline: as §4
Streptococcus pneumoniae [22] = experiment: Antimicrobial activity against drug-resistant Streptococcus pneumoniae isolate 37 after 14 passages by multi-step resistance selection technique
Outline: as §3, with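 “MIC. Continued until ≥8-fold MIC rise, minimum 14, maximum 50 passages; MIC read by macrodilution.” for “MIC.”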

Streptococcus pneumoniae [23] = experiment: Antimicrobial activity against drug-resistant Streptococcus pneumoniae isolate 3413 after 30 passages by multi-step resistance selection technique; outline: as §4
Streptococcus pneumoniae [24] = experiment: Antimicrobial activity against drug-resistant Streptococcus pneumoniae isolate 3274 after 48 passages by multi-step resistance selection technique; outline: as §4

SMILES: CO/N=C(\C(=O)N[C@@H]1C(=O)N2C(C(=O)O)=C(CSc3nc(=O)c(O)nn3C)CS[C@H]12)c1csc(N)n1 [CEFTRIAXONE]
- MIC (Streptococcus pneumoniae [1]): 1 µg/mL (≈ 1.8 µM)
- MIC (Streptococcus pneumoniae [2]): 0.03 µg/mL (≈ 0.0541 µM)
- MIC (Streptococcus pneumoniae [3]): 0.125 µg/mL (≈ 0.225 µM)
- MIC (Streptococcus pneumoniae [4]): 1 µg/mL (≈ 1.8 µM)
- MIC (Streptococcus pneumoniae [5]): 2 µg/mL (≈ 3.61 µM)
- MIC (Streptococcus pneumoniae [6]): 1 µg/mL (≈ 1.8 µM)
- MIC (Streptococcus pneumoniae [7]): 0.016 µg/mL (≈ 0.0289 µM)
- MIC (Streptococcus pneumoniae [8]): 0.03 µg/mL (≈ 0.0541 µM)
- MIC (Streptococcus pneumoniae [9]): 0.016 µg/mL (≈ 0.0289 µM)
- MIC (Streptococcus pneumoniae [10]): 0.06 µg/mL (≈ 0.108 µM)
- MIC (Streptococcus pneumoniae [11]): 0.03 µg/mL (≈ 0.0541 µM)
- MIC (Streptococcus pneumoniae [12]): 0.016 µg/mL (≈ 0.0289 µM)
- MIC (Streptococcus pneumoniae [13]): 0.125 µg/mL (≈ 0.225 µM)

SMILES: CO/N=C1\CN(c2nc3c(cc2F)c(=O)c(C(=O)O)cn3C2CC2)CC1CN (stereo not drawn) [GEMIFLOXACIN]
- MIC (Streptococcus pneumoniae [1]): 0.5 µg/mL (≈ 1.28 µM)
- MIC (Streptococcus pneumoniae [2]): 0.06 µg/mL (≈ 0.154 µM)
- MIC (Streptococcus pneumoniae [3]): 0.03 µg/mL (≈ 0.077 µM)
- MIC (Streptococcus pneumoniae [4]): 2 µg/mL (≈ 5.14 µM)
- MIC (Streptococcus pneumoniae [5]): 0.25 µg/mL (≈ 0.642 µM)
- MIC (Streptococcus pneumoniae [6]): 0.016 µg/mL (≈ 0.0411 µM)
- MIC (Streptococcus pneumoniae [14]): 2 µg/mL (≈ 5.14 µM)
- MIC (Streptococcus pneumoniae [7]): 0.5 µg/mL (≈ 1.28 µM)
- MIC (Streptococcus pneumoniae [8]): 0.016 µg/mL (≈ 0.0411 µM)
- MIC (Streptococcus pneumoniae [9]): 1 µg/mL (≈ 2.57 µM)
- MIC (Streptococcus pneumoniae [10]): 0.125 µg/mL (≈ 0.321 µM)
- MIC (Streptococcus pneumoniae [15]): 1 µg/mL (≈ 2.57 µM)
- MIC (Streptococcus pneumoniae [11]): 0.03 µg/mL (≈ 0.077 µM)
- MIC (Streptococcus pneumoniae [12]): 0.25 µg/mL (≈ 0.642 µM)
- MIC (Streptococcus pneumoniae [13]): 0.03 µg/mL (≈ 0.077 µM)

SMILES: C[C@@H](O)[C@H]1C(=O)N2C(C(=O)O)=C(SCCNC=N)C[C@H]12 [IMIPENEM ANHYDROUS]
- MIC (Streptococcus pneumoniae [1]): 0.5 µg/mL (≈ 1.67 µM)
- MIC (Streptococcus pneumoniae [2]): 0.002 µg/mL (≈ 0.00668 µM)
- MIC (Streptococcus pneumoniae [3]): 0.03 µg/mL (≈ 0.1 µM)
- MIC (Streptococcus pneumoniae [4]): 0.125 µg/mL (≈ 0.418 µM)
- MIC (Streptococcus pneumoniae [5]): 0.5 µg/mL (≈ 1.67 µM)
- MIC (Streptococcus pneumoniae [6]): 0.5 µg/mL (≈ 1.67 µM)
- MIC (Streptococcus pneumoniae [7]): 0.008 µg/mL (≈ 0.0267 µM)
- MIC (Streptococcus pneumoniae [8]): 0.016 µg/mL (≈ 0.0534 µM)
- MIC (Streptococcus pneumoniae [10]): 0.03 µg/mL (≈ 0.1 µM)
- MIC (Streptococcus pneumoniae [11]): 0.03 µg/mL (≈ 0.1 µM)
- MIC (Streptococcus pneumoniae [12]): 0.008 µg/mL (≈ 0.0267 µM)
- MIC (Streptococcus pneumoniae [13]): 0.016 µg/mL (≈ 0.0534 µM)

SMILES: CC[C@H]1OC(=O)[C@H](C)C(=O)[C@H](C)[C@@H](O[C@@H]2O[C@H](C)C[C@H](N(C)C)[C@H]2O)[C@](C)(OC)C[C@@H](C)C(=O)[C@H](C)[C@H]2N(CCCCn3cnc(-c4cccnc4)c3)C(=O)O[C@]12C [TELITHROMYCIN]
- MIC (Streptococcus pneumoniae [1]): 0.25 µg/mL (≈ 0.308 µM)
- MIC (Streptococcus pneumoniae [16]): > 64 µg/mL
- MIC (Streptococcus pneumoniae [2]): 0.008 µg/mL (≈ 0.00985 µM)
- MIC (Streptococcus pneumoniae [3]): 0.016 µg/mL (≈ 0.0197 µM)
- MIC (Streptococcus pneumoniae [4]): 0.004 µg/mL (≈ 0.00493 µM)
- MIC (Streptococcus pneumoniae [17]): 2 µg/mL (≈ 2.46 µM)
- MIC (Streptococcus pneumoniae [5]): 0.03 µg/mL (≈ 0.0369 µM)
- MIC (Streptococcus pneumoniae [8]): 0.06 µg/mL (≈ 0.0739 µM)
- MIC (Streptococcus pneumoniae [9]): 0.016 µg/mL (≈ 0.0197 µM)
- MIC (Streptococcus pneumoniae [10]): 0.125 µg/mL (≈ 0.154 µM)
- MIC (Streptococcus pneumoniae [18]): 32 µg/mL (≈ 39.4 µM)
- MIC (Streptococcus pneumoniae [19]): 0.06 µg/mL (≈ 0.0739 µM)
- MIC (Streptococcus pneumoniae [20]): 2 µg/mL (≈ 2.46 µM)
- MIC (Streptococcus pneumoniae [21]): 0.25 µg/mL (≈ 0.308 µM)
- MIC (Streptococcus pneumoniae [11]): 0.06 µg/mL (≈ 0.0739 µM)
- MIC (Streptococcus pneumoniae [22]): 4 µg/mL (≈ 4.93 µM)
- MIC (Streptococcus pneumoniae [12]): 0.004 µg/mL (≈ 0.00493 µM)
- MIC (Streptococcus pneumoniae [23]): 0.25 µg/mL (≈ 0.308 µM)
- MIC (Streptococcus pneumoniae [13]): 0.06 µg/mL (≈ 0.0739 µM)
- MIC (Streptococcus pneumoniae [24]): 0.5 µg/mL (≈ 0.616 µM)

SMILES: CN(C)c1cc(NC(=O)CNC(C)(C)C)c(O)c2c1C[C@H]1C[C@H]3[C@H](N(C)C)C(O)=C(C(N)=O)C(=O)[C@@]3(O)C(O)=C1C2=O [TIGECYCLINE]
- MIC (Streptococcus pneumoniae [1]): 0.03 µg/mL (≈ 0.0512 µM)
- MIC (Streptococcus pneumoniae [2]): 0.03 µg/mL (≈ 0.0512 µM)
- MIC (Streptococcus pneumoniae [3]): 0.03 µg/mL (≈ 0.0512 µM)
- MIC (Streptococcus pneumoniae [4]): 0.03 µg/mL (≈ 0.0512 µM)
- MIC (Streptococcus pneumoniae [5]): 0.03 µg/mL (≈ 0.0512 µM)
- MIC (Streptococcus pneumoniae [6]): 0.016 µg/mL (≈ 0.0273 µM)
- MIC (Streptococcus pneumoniae [7]): 0.03 µg/mL (≈ 0.0512 µM)
- MIC (Streptococcus pneumoniae [8]): 0.016 µg/mL (≈ 0.0273 µM)
- MIC (Streptococcus pneumoniae [9]): 0.06 µg/mL (≈ 0.102 µM)
- MIC (Streptococcus pneumoniae [10]): 0.03 µg/mL (≈ 0.0512 µM)
- MIC (Streptococcus pneumoniae [11]): 0.03 µg/mL (≈ 0.0512 µM)
- MIC (Streptococcus pneumoniae [12]): 0.016 µg/mL (≈ 0.0273 µM)
- MIC (Streptococcus pneumoniae [13]): 0.03 µg/mL (≈ 0.0512 µM)
